Screening data: PubChem BioAssay, The Scripps Research Institute Molecular Screening Center
OXTR potentiate – potentiators of human oxytocin receptor | 320,000 tested, 0.061% active | activation, % at 3 µM | AID 2445 | CHO-OTR cells, Fluo-8 calcium fluorescence, potentiator mode; 0% = oxytocin EC15, 100% = EC100 | P30559;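 active = activation above that plate's cutoff, the mean activation of tested compounds plus 3 SD, cut at about 6.6% in these data, passing the limit was not always enough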;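 note: 100% uses oxytocin at 75 nM as the full agonist control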
Target sequence (P30559 whole entry, looked up): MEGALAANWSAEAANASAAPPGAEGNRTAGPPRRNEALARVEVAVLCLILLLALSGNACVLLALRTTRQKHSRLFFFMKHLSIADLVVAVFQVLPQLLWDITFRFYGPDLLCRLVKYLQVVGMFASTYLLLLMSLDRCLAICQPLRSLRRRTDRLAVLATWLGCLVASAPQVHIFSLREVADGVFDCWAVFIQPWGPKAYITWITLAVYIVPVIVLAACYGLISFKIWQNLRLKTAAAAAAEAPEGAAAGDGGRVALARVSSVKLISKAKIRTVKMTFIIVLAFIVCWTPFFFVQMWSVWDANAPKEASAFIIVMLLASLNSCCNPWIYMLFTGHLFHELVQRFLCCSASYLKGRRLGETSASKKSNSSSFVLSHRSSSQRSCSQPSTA
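Assay system: CHO cell line stably expressing human OTR. Reagent: EC15 oxytocin agonist. Dosing: single dose, 3.0 µM nominal final compound concentration. Timing: compound 6 min at room temperature before oxytocin, 100 s read. Signal: kinetic Fluo-8 calcium fluorescence. Controls: oxytocin EC15 low and EC100 high.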
TAAR1 antag – human TAAR1 antagonism. 360,000 tested, 1.5% active. Q96RJ0. CHO RD-HGA16 TAAR1, Fluo-8 calcium fluorescence, antagonist. inhibition, % at 3 µM;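 active = inhibition above a per-plate cutoff, the mean inhibition of test compounds on that plate plus 3 SD, cut at about 49% in these data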;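 note: 0% = DMSO plus EC80 beta-PEA response and 100% = DMSO alone without agonist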
Target sequence (Q96RJ0 whole entry, looked up): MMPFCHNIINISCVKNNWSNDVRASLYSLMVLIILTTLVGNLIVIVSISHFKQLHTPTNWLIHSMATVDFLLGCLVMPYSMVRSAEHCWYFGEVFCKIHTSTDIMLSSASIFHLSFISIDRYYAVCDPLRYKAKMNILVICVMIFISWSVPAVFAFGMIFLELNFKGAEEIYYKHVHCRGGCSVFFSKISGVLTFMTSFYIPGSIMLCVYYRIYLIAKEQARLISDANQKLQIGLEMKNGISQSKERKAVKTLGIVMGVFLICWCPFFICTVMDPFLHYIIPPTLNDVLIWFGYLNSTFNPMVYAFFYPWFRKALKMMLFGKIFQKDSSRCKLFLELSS
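System: CHO RD-HGA16 cells bearing hTAAR1. Reagent: EC80 β-phenethylamine stimulus. Schedule: seeding 17-24 h prior, 75-min 37 °C, 30-min RT dye loading. Signal: Fluo-8 intracellular calcium dye fluorescence, real-time kinetic reads. Read-out: % inhibition from peak post-agonist over basal fluorescence ratio. Benchmarks: vehicle wells and EC80 agonist wells. Replicates: n of 1.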
V1R ag counter – V1a receptor agonism, counter-screen for OXTR agonists; P37288; CHO-V1R cells, Fluo-8 calcium fluorescence, agonist mode; 0% DMSO, 100% 3 nM vasopressin; activation, % at 3 µM; 320,000 tested, 0.25% active; AID 2797;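 active = activation above the mean activation of all tested compounds plus 3 SD, per screening run, cut at about 20% in these data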;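 note: signal is peak over basal fluorescence ratio across a 100 second FLIPR read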
TAAR1 agonist – human TAAR1 agonism; CHO RD-HGA16 TAAR1, Fluo-8 calcium fluorescence; vehicle wells 0%, saturating PEA agonist 100%; 360,000 tested, 0.99% active; Q96RJ0; activation, % at 3 µM;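 active = activation above the mean activation of all test compounds in the run plus 3 SD, cut at about 38% in these data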
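test system = CHO RD-HGA16 cells carrying human TAAR1 plus Gα16 | schedule = 17-24 h seeding, 75 min 37 °C dye, 30 min RT | compound dosing = 3 µM single concentration | control set = DMSO and PEA EC100 | replicates = n 1 | signal = Fluo-8 fluorescence, 5 s baseline then 140 s kinetic read | measure = percent activation vs PEA EC100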
OXTR agonist – activates the human oxytocin receptor | P30559 | CHO-OTR cells, Fluo-8 calcium fluorescence; normalized: DMSO 0%, oxytocin 100% | activation, % at 3 µM | 320,000 tested, 0.32% active;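 active = activation above the mean of all tested compounds plus 3 SD, cutoff set per screening run, cut at about 20% in these data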;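 note: peak over basal fluorescence ratio from a 100 s FLIPR kinetic read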
TAAR1 ag confirm – confirmation of human TAAR1 agonists | shares compounds with TAAR1 agonist | CHO RD-HGA16 TAAR1, Fluo-8 calcium fluorescence; scaled: DMSO 0%, maximal phenethylamine 100% | activation, % at 3 µM | 2,400 tested, 82% active | AID 651783;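 active = activation above a cutoff set at the run's mean compound activation plus 3 SD, cut at about 39% in these data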
Ga16 nonsel ag – nonselective agonist in parental cells, TAAR1 agonist counter-screen | 2,400 tested, 50% active | CHO-Ga16 parental, Fluo-8 calcium fluorescence; normalized to maximal ATP response, DMSO zero | activation, % at 3 µM | shares compounds with TAAR1 agonist;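 active = activation above the run cutoff, the mean activation over all tested wells plus 3 SD, cut at about 12% in these data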;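 note: 0% = DMSO wells and 100% = maximal ATP response on the peak over basal ratio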
TAAR1 desens – counter-screen for human TAAR1 agonists: agonists that desensitize TAAR1; CHO RD-HGA16 hTAAR1, Fluo-8 calcium, beta-PEA response inhibition; shares compounds with TAAR1 agonist; inhibition, % at 3 µM; 2,400 tested, 46% active; AID 651951;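 active = inhibition above the run cutoff, the mean inhibition of all test compounds plus 3 SD, cut at about 49% in these data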;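 note: beta-PEA stimulus applied at its EC80; loss of beta-PEA calcium signal after compound pretreatment read as receptor desensitization; 0% = DMSO with beta-PEA at EC80 and 100% = DMSO alone without agonist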
Ga16 nonsel ant – counter-screen for TAAR1 agonists: nonselective Ga16 antagonists | AID 651952 | 2,400 tested, 39% active | inhibition, % at 3 µM | shares compounds with TAAR1 agonist | CHO-Ga16 ATP-induced calcium, Fluo-8 fluorescence;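 active = inhibition above the plate's mean compound inhibition plus 3 SD, computed per plate, cut at about 22% in these data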;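 note: 0% = EC80 ATP with DMSO and 100% = DMSO wells without ATP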
Starred values were filed as active, the others as inactive; / = no result shown. Most compounds without a hit are left out; they make up all but 2.3% or so of the library.

SMILES	OXTR potentiate	TAAR1 antag	V1R ag counter	TAAR1 agonist	OXTR agonist	TAAR1 ag confirm	Ga16 nonsel ag	TAAR1 desens	Ga16 nonsel ant
Cc1cccc(NS(=O)(=O)c2ccc(C)c(C(=O)N(C)C)c2)c1	-5	4	0	9	0	/	/	/	/
Cc1c(NC(=O)c2ccc(N(C)S(C)(=O)=O)cc2)c(=O)n(-c2ccccc2)n1C	-8	2	1	5	0	/	/	/	/
Oc1cc2c(c(Cl)c1O)CCNCC2c1ccccc1 (stereo not given)	-4	-10	0	44*	2	73*	3	57*	10
CC(C)[C@H](NC(=O)c1ccc(Cl)c(Cl)c1)C(=O)N1CCC[C@H]1C(=O)NCc1ccccc1	/	-19	/	2	/	/	/	/	/
Cc1cc(N2CCN(c3ccccn3)CC2)n2nc(C)nc2n1	-10	-6	-1	13	0	/	/	/	/
CCCOc1ccc(C(=O)NNC(=S)NC(=O)c2cccs2)cc1	-12	106*	85*	159*	79*	154*	124*	106*	91*
CCn1c(CNC(=O)c2ccccc2F)cc2cc(C)ccc21	/	-30	/	3	/	/	/	/	/
O=C1c2ccccc2-c2onc3ccc(N4CCCC4)c1c23	/	40	/	35	/	/	/	/	/
Cn1cccc1/C=N/n1c(-c2ccc(Cl)cc2Cl)n[nH]c1=S	-23	29	21*	62*	26*	53*	26*	26	24*
CCOc1ccc(NS(=O)(=O)c2ccc(NC(=S)NC(C)=O)cc2)cc1	-14	22	27*	85*	29*	75*	48*	53*	33*
Cc1[nH]nc2ncc(C(=O)c3cc(F)ccc3O)cc12	-6	1	0	5	0	/	/	/	/
CC(C)CNC(=O)c1ccccc1-c1ccccc1C(=O)O	-12	3	-1	54*	0	7	5	-2	7
O=C(NCN1CCc2ccccc2C1)c1ccccc1	-18	54*	0	82*	0	50*	1	21	5
CCCCc1c(Cc2ccccc2)ncn1CCc1ccccc1OC	/	55*	/	49*	/	68*	7	60*	56*
O=C(C(=O)N1CCc2ccccc2C1)c1cn(CC(=O)N2CCOCC2)c2ccccc12	-8	-6	-1	75*	-2	39*	5	-1	8
CCCCN1Cc2cc(C(=O)c3cc(F)ccc3O)cnc2NC1=O	-16	9	0	82*	0	53*	24*	25	16
O=C(NCCc1cccs1)C1CC(c2ccccc2[N+](=O)[O-])=NO1 (stereo not given)	-10	12	0	46*	0	57*	3	32	15
CN(C)c1ccc(C(=O)Nc2ccc(O)c3c(=O)cc(-c4ccccc4Cl)oc23)cc1	-11	24	0	5	-1	/	/	/	/
Cc1cc(N/N=C/c2ccccc2O)nc(N2CCOCC2)n1	-11	42	-1	43*	-2	66*	2	82*	17
Cn1c(SCC(=O)Nc2nnc(-c3ccccc3)o2)nnc1C1CC1	6	-22	1	2	1	/	/	/	/
Cc1ccc(S(=O)(=O)n2nc(OC(=O)c3ccccc3C)cc2N)cc1	-5	13	-1	48*	1	53*	32*	14	23*
COc1ccccc1-c1cc(C2CC2)nc(N)c1C#N	-5	-21	0	35	-2	/	/	/	/
COc1ccc(-n2c3c(cc(C(=O)Nc4ccc(C)cc4)c2=O)C(=O)CCC3)cc1	-12	7	0	8	0	/	/	/	/
O=C(NC(=S)Nc1ccccc1N1CCCCC1)c1ccc(-c2cccc([N+](=O)[O-])c2)o1	-1	-10	0	4	-1	/	/	/	/
O=C(CCN1C(=O)C2CCCCC2C1=O)Nc1nc(-c2ccc(F)c(F)c2)cs1 (stereo not given)	-10	38	4	16	3	/	/	/	/
SMILES	OXTR potentiate	TAAR1 antag	V1R ag counter	TAAR1 agonist	OXTR agonist	TAAR1 ag confirm	Ga16 nonsel ag	TAAR1 desens	Ga16 nonsel ant
COc1cccc(C(=O)N[C@H](C(=O)N2CCC[C@H]2C(=O)NCCc2ccccc2Cl)c2ccccc2)c1	/	52*	/	56*	/	91*	3	84*	17
Cc1cccc(OCCC(=O)Nc2nnc(C)s2)c1	-4	-27	0	0	-1	/	/	/	/
O=C(O)C1CC=C(Cl)CC1C(=O)NCC1OCCc2ccccc21 (stereo not given)	-3	/	0	/	1	/	0	/	2
CCn1c(CNC(=O)c2cccc(C)c2)nnc1SCC(=O)NC1=NCCS1	-4	-11	0	0	-1	/	/	/	/
COc1ccc(C2C(C(=O)Nc3cccnc3)=C(C)Nc3nc(-c4cccs4)nn32)cc1OC (stereo not given)	-3	-7	0	2	-1	/	/	/	/
Nc1cnnc(N/N=C\c2ccccc2)c1Cl	2	-17	0	46*	0	69*	0	22	5
OC(c1ccccc1)(c1ccccc1)C1CCN(CCCOc2cc(F)cc(F)c2)CC1	/	33	/	49*	/	35	32*	49*	46*
O=C(NCCCc1ccccc1)c1cccc(NC(=O)C2CCCC2)c1	/	22	/	8	/	/	/	/	/
Cc1c(C)c(C)c(S(=O)(=O)n2[nH]c(=O)c(CCO)c2C)c(C)c1C	-13	13	1	1	0	/	/	/	/
Cc1ccccc1NC(=O)CC1SC(=O)N(c2ccccc2)C1=O (stereo not given)	-12	-7	1	50*	0	17	2	14	11
O=C1Nc2ccccc2/C1=N/c1sc2c(c1C(=O)NCCc1ccccc1)CCCC2	-5	71*	-1	83*	-1	50*	19*	27	22*
CC(NS(=O)(=O)/C=C/c1ccccc1)C(=O)O (stereo not given)	-6	-16	1	0	2	/	/	/	/
